Source: ChEMBL document CHEMBL1926577, “Novel 1,3,4-heterodiazole analogues: synthesis and in-vitro antitumor activity” (2012)

Columns and labels:
Format in all cases: functional
CCRF-CEM = experiment: Growth inhibition of human CCRF-CEM cells at 10 uM after 48 hrs by coulter counter method; conditions: read-out: GI
Outline: (§1)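 NCI 60-cell-line panel, single dose. Compound dissolved first in DMSO, then diluted in phosphate-buffered saline so that every final dilution held under 1% DMSO. Duplicate wells received cells at 6 × 10⁴ cells/ml. Controls held PBS/DMSO at the same dilution. Plates were incubated 48 h at 37 °C under 5% CO₂. Cells were then diluted 10-fold in saline and counted on a Coulter counter, with counts corrected for the dilution. Results are given as percent growth inhibition.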

HL-60(TB) = experiment: Growth inhibition of human HL-60(TB) cells at 10 uM after 48 hrs by coulter counter method; conditions: HL-60, 48 h, read-out: GI
Outline: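 Single-dose screen on the NCI 60-line panel (leukemia subpanel). Compound is dissolved in DMSO and diluted in PBS, with final DMSO below 1%. Duplicate wells hold 6 × 10⁴ cells/ml at 37 °C, 5% CO₂, for 48 h. Cells are counted by Coulter counter after 10-fold saline dilution. Read-out is percent growth versus PBS/DMSO controls, expressed as % growth inhibition.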

K562 = experiment: Growth inhibition of human K562 cells at 10 uM after 48 hrs by coulter counter method; conditions: K562, 48 h, read-out: GI; outline: as §1
MOLT-4 = experiment: Growth inhibition of human MOLT4 cells at 10 uM after 48 hrs by coulter counter method; conditions: MOLT-4, 48 h, read-out: GI; outline: as §1
RPMI-8226 = experiment: Growth inhibition of human RPMI8226 cells at 10 uM after 48 hrs by coulter counter method; conditions: RPMI-8226, 48 h, read-out: GI; outline: as §1
SR = experiment: Growth inhibition of human SR cells at 10 uM after 48 hrs by coulter counter method; conditions: read-out: GI; outline: as §1
A549 = experiment: Growth inhibition of human A549 cells at 10 uM after 48 hrs by coulter counter method; conditions: A549, 48 h, read-out: GI; outline: as §1
EKVX = experiment: Growth inhibition of human EKVX cells at 10 uM after 48 hrs by coulter counter method; conditions: read-out: GI; outline: as §1
NCI-H226 = experiment: Growth inhibition of human NCI-H226 cells at 10 uM after 48 hrs by coulter counter method; conditions: NCI-H226, 48 h, read-out: GI; outline: as §1
NCI-H23 = experiment: Growth inhibition of human NCI-H23 cells at 10 uM after 48 hrs by coulter counter method; conditions: NCI-H23, 48 h, read-out: GI; outline: as §1
NCI-H322M = experiment: Growth inhibition of human NCI-H322M cells at 10 uM after 48 hrs by coulter counter method; conditions: read-out: GI; outline: as §1
NCI-H522 = experiment: Growth inhibition of human NCI-H522 cells at 10 uM after 48 hrs by coulter counter method; conditions: NCI-H522, 48 h, read-out: GI; outline: as §1
HCT-116 = experiment: Growth inhibition of human HCT116 cells at 10 uM after 48 hrs by coulter counter method; conditions: HCT-116, 48 h, read-out: GI; outline: as §1
HCT-15 = experiment: Growth inhibition of human HCT15 cells at 10 uM after 48 hrs by coulter counter method; conditions: HCT-15, 48 h, read-out: GI; outline: as §1
HT-29 = experiment: Growth inhibition of human HT-29 cells at 10 uM after 48 hrs by coulter counter method; conditions: HT-29, 48 h, read-out: GI; outline: as §1
KM12 = experiment: Growth inhibition of human KM12 cells at 10 uM after 48 hrs by coulter counter method; conditions: KM12, 48 h, read-out: GI; outline: as §1
SF-268 = experiment: Growth inhibition of human SF268 cells at 10 uM after 48 hrs by coulter counter method; conditions: SF-268, 48 h, read-out: GI; outline: as §1
SF-295 = experiment: Growth inhibition of human SF295 cells at 10 uM after 48 hrs by coulter counter method; conditions: SF-295, 48 h, read-out: GI; outline: as §1
SNB-19 = experiment: Growth inhibition of human SNB19 cells at 10 uM after 48 hrs by coulter counter method; conditions: SNB-19, 48 h, read-out: GI; outline: as §1
SNB-75 = experiment: Growth inhibition of human SNB75 cells at 10 uM after 48 hrs by coulter counter method; conditions: SNB-75, 48 h, read-out: GI; outline: as §1
U-251 = experiment: Growth inhibition of human U251 cells at 10 uM after 48 hrs by coulter counter method; conditions: U-251, 48 h, read-out: GI; outline: as §1
LOX IMVI = experiment: Growth inhibition of human LOXIMVI cells at 10 uM after 48 hrs by coulter counter method; conditions: read-out: GI; outline: as §1
Malme-3M = experiment: Growth inhibition of human MALME-3M cells at 10 uM after 48 hrs by coulter counter method; conditions: read-out: GI; outline: as §1
M14 = experiment: Growth inhibition of human M14 cells at 10 uM after 48 hrs by coulter counter method; conditions: M14, 48 h, read-out: GI; outline: as §1
MDA-MB-435 = experiment: Growth inhibition of human MDA-MB-435 cells at 10 uM after 48 hrs by coulter counter method; conditions: MDA-MB-435, 48 h, read-out: GI; outline: as §1
SK-MEL-2 = experiment: Growth inhibition of human SK-MEL-2 cells at 10 uM after 48 hrs by coulter counter method; conditions: SK-MEL-2, 48 h, read-out: GI; outline: as §1
SK-MEL-28 = experiment: Growth inhibition of human SK-MEL-28 cells at 10 uM after 48 hrs by coulter counter method; conditions: SK-MEL-28, 48 h, read-out: GI; outline: as §1
SK-MEL-5 = experiment: Growth inhibition of human SK-MEL-5 cells at 10 uM after 48 hrs by coulter counter method; conditions: SK-MEL-5, 48 h, read-out: GI; outline: as §1
UACC-257 = experiment: Growth inhibition of human UACC257 cells at 10 uM after 48 hrs by coulter counter method; conditions: UACC-257, 48 h, read-out: GI; outline: as §1
UACC-62 = experiment: Growth inhibition of human UACC62 cells at 10 uM after 48 hrs by coulter counter method; conditions: UACC-62, 48 h, read-out: GI; outline: as §1
IGROV-1 = experiment: Growth inhibition of human IGROV1 cells at 10 uM after 48 hrs by coulter counter method; conditions: IGROV-1, 48 h, read-out: GI; outline: as §1
OVCAR-8 = experiment: Growth inhibition of human OVCAR8 cells at 10 uM after 48 hrs by coulter counter method; conditions: OVCAR-8, 48 h, read-out: GI; outline: as §1
NCI/ADR-RES = experiment: Growth inhibition of human NCI/ADR-RES cells at 10 uM after 48 hrs by coulter counter method; conditions: read-out: GI; outline: as §1
786-0 = experiment: Growth inhibition of human 786-0 cells at 10 uM after 48 hrs by coulter counter method; conditions: 786-0, 48 h, read-out: GI; outline: as §1
A498 = experiment: Growth inhibition of human A498 cells at 10 uM after 48 hrs by coulter counter method; conditions: A498, 48 h, read-out: GI; outline: as §1
ACHN = experiment: Growth inhibition of human ACHN cells at 10 uM after 48 hrs by coulter counter method; conditions: read-out: GI; outline: as §1
CAKI-1 = experiment: Growth inhibition of human Caki1 cells at 10 uM after 48 hrs by coulter counter method; conditions: CAKI-1, 48 h, read-out: GI; outline: as §1
SN12C = experiment: Growth inhibition of human SN12C cells at 10 uM after 48 hrs by coulter counter method; conditions: read-out: GI; outline: as §1
TK-10 = experiment: Growth inhibition of human TK10 cells at 10 uM after 48 hrs by coulter counter method; conditions: TK-10, 48 h, read-out: GI; outline: as §1
UO-31 = experiment: Growth inhibition of human UO31 cells at 10 uM after 48 hrs by coulter counter method; conditions: UO-31, 48 h, read-out: GI; outline: as §1
PC-3 = experiment: Growth inhibition of human PC3 cells at 10 uM after 48 hrs by coulter counter method; conditions: PC-3, 48 h, read-out: GI; outline: as §1
MCF7 = experiment: Growth inhibition of human MCF7 cells at 10 uM after 48 hrs by coulter counter method; conditions: MCF7, 48 h, read-out: GI; outline: as §1
BT-549 = experiment: Growth inhibition of human BT549 cells at 10 uM after 48 hrs by coulter counter method; conditions: BT-549, 48 h, read-out: GI; outline: as §1
T47D = experiment: Growth inhibition of human T47D cells at 10 uM after 48 hrs by coulter counter method; conditions: read-out: GI; outline: as §1
MDA-MB-468 = experiment: Growth inhibition of human MDA-MB-468 cells at 10 uM after 48 hrs by coulter counter method; conditions: MDA-MB-468, 48 h, read-out: GI; outline: as §1

Q: Which results are given for `NC1=CC(N)=NC2SC(c3ccccc3)=NN12` (stereo not given)?
A: inhibition of growth at 10 µM (CCRF-CEM): < 10%; inhibition of growth at 10 µM (HL-60(TB)): < 10%; inhibition of growth at 10 µM (K562): < 10%; inhibition of growth at 10 µM (MOLT-4): < 10%; inhibition of growth at 10 µM (RPMI-8226): < 10%; inhibition of growth at 10 µM (SR): < 10%; inhibition of growth at 10 µM (A549): < 10%; inhibition of growth at 10 µM (EKVX): < 10%; inhibition of growth at 10 µM (NCI-H226): < 10%; inhibition of growth at 10 µM (NCI-H23): < 10%; inhibition of growth at 10 µM (NCI-H322M): < 10%; inhibition of growth at 10 µM (NCI-H522): < 10%; inhibition of growth at 10 µM (HCT-116): < 10%; inhibition of growth at 10 µM (HCT-15): < 10%; inhibition of growth at 10 µM (HT-29): < 10%; inhibition of growth at 10 µM (KM12): < 10%; inhibition of growth at 10 µM (SF-268): < 10%; inhibition of growth at 10 µM (SF-295): < 10%; inhibition of growth at 10 µM (SNB-19): < 10%; inhibition of growth at 10 µM (SNB-75): 11.6%; inhibition of growth at 10 µM (U-251): < 10%; inhibition of growth at 10 µM (LOX IMVI): < 10%; inhibition of growth at 10 µM (Malme-3M): < 10%; inhibition of growth at 10 µM (M14): < 10%; inhibition of growth at 10 µM (MDA-MB-435): < 10%; inhibition of growth at 10 µM (SK-MEL-2): < 10%; inhibition of growth at 10 µM (SK-MEL-28): < 10%; inhibition of growth at 10 µM (SK-MEL-5): < 10%; inhibition of growth at 10 µM (UACC-257): 16.4%; inhibition of growth at 10 µM (UACC-62): < 10%; inhibition of growth at 10 µM (IGROV-1): 15.8%; inhibition of growth at 10 µM (OVCAR-8): < 10%; inhibition of growth at 10 µM (NCI/ADR-RES): < 10%; inhibition of growth at 10 µM (786-0): < 10%; inhibition of growth at 10 µM (A498): < 10%; inhibition of growth at 10 µM (ACHN): < 10%; inhibition of growth at 10 µM (CAKI-1): 10.7%; inhibition of growth at 10 µM (SN12C): < 10%; inhibition of growth at 10 µM (TK-10): < 10%; inhibition of growth at 10 µM (UO-31): 36.6%; inhibition of growth at 10 µM (PC-3): < 10%; inhibition of growth at 10 µM (MCF7): < 10%; inhibition of growth at 10 µM (BT-549): < 10%; inhibition of growth at 10 µM (T47D): < 10%; inhibition of growth at 10 µM (MDA-MB-468): < 10%
